Experimental data: ChEMBL document CHEMBL4350969, “Falcipain Inhibitors Based on the Natural Product Gallinamide A Are Potent in Vitro and in Vivo Antimalarials” (J Med Chem, 2019)
Active and inactive are the calls of the source. The calls are words filed in the database; no cut-off is given here.

Columns and labels:
Plasmodium falciparum [1] = assay: Antimalarial activity against synchronized ring stage CQ-sensitive Plasmodium falciparum 3D7 infected in human erythrocytes incubated for 24 hrs followed by compound washout and subsequent compound addition and measured after 48 hrs by YOYO-1 probe-based flow cytometry; assay type: functional, organism-based
Plasmodium falciparum [2] = assay: Antimalarial activity against synchronized ring stage CQ-resistant Plasmodium falciparum W2 infected in human erythrocytes incubated for 24 hrs followed by compound washout and subsequent compound addition and measured after 48 hrs by YOYO-1 probe-based flow cytometry; assay type: functional, organism-based
Falcipain 2 = target: T1, Falcipain 2 (Plasmodium falciparum, UniProt Q9N6S8); assay: Inhibition of Plasmodium falciparum N-terminal His6-tagged falcipain-2 (35 residues) expressed in Escherichia coli M15 pREP4 using Z-Lue-Arg-AMC as substrate measured after 30 mins by spectrofluorometric method
T1 sequence (Q9N6S8 whole entry): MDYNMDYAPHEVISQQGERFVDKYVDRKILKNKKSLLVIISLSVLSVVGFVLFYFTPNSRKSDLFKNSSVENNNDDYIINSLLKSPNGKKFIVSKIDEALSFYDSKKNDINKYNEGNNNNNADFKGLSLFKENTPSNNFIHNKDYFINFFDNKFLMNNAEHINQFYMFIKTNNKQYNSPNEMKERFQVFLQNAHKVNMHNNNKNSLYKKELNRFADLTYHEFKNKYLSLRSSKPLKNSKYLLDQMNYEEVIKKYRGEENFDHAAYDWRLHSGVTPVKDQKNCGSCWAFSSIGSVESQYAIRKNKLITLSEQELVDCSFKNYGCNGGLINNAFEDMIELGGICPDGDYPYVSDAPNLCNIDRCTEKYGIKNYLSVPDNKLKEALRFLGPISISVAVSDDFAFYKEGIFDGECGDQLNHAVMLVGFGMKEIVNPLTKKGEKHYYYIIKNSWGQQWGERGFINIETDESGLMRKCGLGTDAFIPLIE
Method in brief: (§1)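 Recombinant heterologously expressed FP2 or FP3; inhibition measured by continuous kinetic cleavage of fluorogenic substrate Z-Leu-Arg-AMC.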

[3] = target: T2, Cysteine protease falcipain-3 (Plasmodium falciparum, UniProt Q9NAW4); assay: Inhibition of Plasmodium falciparum N-terminal His-tagged falcipain-3 (33 residues) expressed in Escherichia coli M15 pREP4 using Z-Leu-Arg-AMC as substrate measured after 30 mins by spectrofluorometric method; method in brief: as §1
T2 sequence (Q9NAW4 whole entry): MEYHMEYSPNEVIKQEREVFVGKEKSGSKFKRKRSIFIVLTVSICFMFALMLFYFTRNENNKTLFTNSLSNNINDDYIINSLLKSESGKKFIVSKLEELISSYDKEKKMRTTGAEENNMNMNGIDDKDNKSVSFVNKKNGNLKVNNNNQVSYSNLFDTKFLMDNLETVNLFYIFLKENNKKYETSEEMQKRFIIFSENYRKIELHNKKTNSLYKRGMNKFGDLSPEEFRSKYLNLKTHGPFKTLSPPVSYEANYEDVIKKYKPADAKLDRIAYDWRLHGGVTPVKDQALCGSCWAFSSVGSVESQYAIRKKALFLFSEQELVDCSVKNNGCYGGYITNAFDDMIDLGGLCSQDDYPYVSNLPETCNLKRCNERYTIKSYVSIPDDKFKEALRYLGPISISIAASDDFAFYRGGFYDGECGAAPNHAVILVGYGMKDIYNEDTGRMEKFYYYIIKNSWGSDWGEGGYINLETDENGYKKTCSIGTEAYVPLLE

[4] = Half life in Swiss mouse plasma at 1 ug/ml by UPLC-MS analysis; assay type: ADME, cell-free
Method in brief: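 Fresh whole blood from non-fasted male Swiss outbred mice; plasma separated by centrifugation. Compound spiked to 1 μg/mL final (0.2% DMSO, 0.4% acetonitrile), kept at 37 °C; aliquots taken over 4 h (n=3 per time point), snap-frozen, protein precipitated with acetonitrile, UPLC-MS (ESI+) against matrix calibration standards. Exponential decay fit gives k; half-life = ln(2)/k.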

[5] = Drug metabolism in mouse liver microsomes assessed as N,N-bis-demethylation at 10 uM measured after 60 mins in presence of NADPH-generating system by UPLC-MS analysis; assay type: ADME, Microsome; conditions: 1 h
HEK293 = assay: Cytotoxicity against HEK293 cells assessed as reduction in cell viability at 25 uM measured after 18 hrs by alamar blue assay; assay type: cell-based; conditions: human, hek293, 18 h
[6] = Drug metabolism in human liver microsomes assessed as N,N-bis-demethylation at 10 uM measured after 60 mins in presence of NADPH-generating system by UPLC-MS analysis; assay type: ADME, Microsome; conditions: 1 h
[7] = Half life in Swiss mouse blood at 1 ug/ml by UPLC-MS analysis; assay type: ADME, tissue-based; conditions: whole blood
Plasmodium berghei [8] = assay: Antimalarial activity against Plasmodium berghei ANKA infected in specific pathogen-free C57BL/6 mouse assessed as reduction in parasitemia at 50 mg/kg, ip administered once daily for 4 days measured up to 35 days post-infection by rapid staining-based microscopic analysis; assay type: functional, organism-based
Method in brief: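 Established-infection model: female C57BL/6 mice inoculated i.p. with 10^6 PbA-parasitized red cells; compound in DMSO diluted in saline given i.p. at 50 mg/kg on days 4, 5, 6 and 7 post-infection, chloroquine 50 mg/kg as comparator, vehicle controls; 7 mice per group. Tail-vein smears, % parasitemia by microscopy, mean ± SEM; survival recorded.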

Plasmodium berghei [9] = assay: Antimalarial activity against Plasmodium berghei ANKA infected in specific pathogen-free C57BL/6 mouse assessed as reduction in disease severity at 100 mg/kg, po administered once daily for 4 days measured up to 35 days post-infection by rapid staining-based microscopic analysis; assay type: functional, organism-based
Method in brief: (§2)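 Female C57BL/6 mice, 8–9 weeks old, inoculated i.p. with 10^6 P. berghei ANKA-parasitized red cells. Compound dissolved in DMSO, diluted in 154 mM NaCl, given by oral gavage at 100 mg/kg on days 4, 5, 6 and 7 post-infection. Tail-vein thin smears stained with Rapid Stain, % parasitemia by microscopy; mice euthanized at signs of severe disease.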

Plasmodium berghei [10] = assay: Antimalarial activity against Plasmodium berghei ANKA infected in specific pathogen-free C57BL/6 mouse assessed as reduction in parasitemia at 100 mg/kg, po administered once daily for 4 days measured up to 35 days post-infection by rapid staining-based microscopic analysis; assay type: functional, organism-based; method in brief: as §2

COC1=CC(=O)N(C(=O)/C=C/[C@H](C)NC(=O)[C@H](CC2CCCCC2)NC(=O)[C@H](CC2CCCCC2)NC(=O)C2CCN(C)CC2)[C@H]1Cc1c[nH]c2ccccc12
IC50 (Plasmodium falciparum [1]): 164 nM | IC50 (Plasmodium falciparum [2]): 55 nM | IC50 (Falcipain 2): 455 nM | IC50 [3]: 547 nM

COC1=CC(=O)N(C(=O)/C=C/[C@H](CC2CCCCC2)NC(=O)[C@H](CC(C)C)NC(=O)[C@H](CC(C)C)NC(=O)[C@H](C(C)C)N(C)C)[C@H]1Cc1c[nH]c2ccccc12
IC50 (Plasmodium falciparum [1]): 76 nM | IC50 (Plasmodium falciparum [2]): 54 nM | IC50 (Falcipain 2): 270 nM | IC50 [3]: 2570 nM

COC1=CC(=O)N(C(=O)/C=C/[C@H](C)NC(=O)[C@H](CC(C)C)NC(=O)[C@H](CCc2ccccc2)NC(=O)[C@H](C(C)C)N(C)C)[C@H]1Cc1c[nH]c2ccccc12.O=C(O)C(F)(F)F
IC50 (Plasmodium falciparum [1]): 5 nM | IC50 (Plasmodium falciparum [2]): 7 nM | IC50 (Falcipain 2): 57 nM | IC50 [3]: 228 nM | half-life at 1 ug/ml [4]: 9.28 h | Drug metabolism [5]: Metabolite_Detected | Activity (HEK293): Non-Toxic | Drug metabolism [6]: Metabolite_Detected | half-life at 1 ug/ml [7]: 1.83 h

COC1=CC(=O)N(C(=O)/C=C/[C@H](C)NC(=O)[C@H](CC(C)C)NC(=O)[C@H](CC(C)C)NC(=O)[C@H](C(C)C)N(C)C)[C@H]1Cc1c[nH]c2ccccc12.O=C(O)C(F)(F)F
half-life at 1 ug/ml [4]: < 0.0333 h | Activity (HEK293): Non-Toxic | half-life at 1 ug/ml [7]: < 0.0333 h

COC1=CC(=O)N(C(=O)/C=C/[C@H](C)NC(=O)[C@H](CC2CCCCC2)NC(=O)[C@H](CC(C)C)NC(=O)C2CCN(C)CC2)[C@H]1Cc1c[nH]c2ccccc12
IC50 (Plasmodium falciparum [1]): 205 nM | IC50 (Plasmodium falciparum [2]): 59 nM | IC50 (Falcipain 2): 156 nM | IC50 [3]: 480 nM

COC1=CC(=O)N(C(=O)/C=C/[C@@H](NC(=O)[C@H](CC(C)C)NC(=O)[C@H](CC(C)C)NC(=O)[C@H](C(C)C)N(C)C)C2CCCCC2)[C@H]1Cc1c[nH]c2ccccc12.O=C(O)C(F)(F)F
IC50 (Plasmodium falciparum [1]): 9 nM | IC50 (Plasmodium falciparum [2]): 10 nM | IC50 (Falcipain 2): 84 nM | IC50 [3]: 484 nM | half-life at 1 ug/ml [4]: > 10 h | Drug metabolism [5]: Metabolite_Detected | Activity (HEK293): Non-Toxic | Drug metabolism [6]: Metabolite_Detected | half-life at 1 ug/ml [7]: > 10 h

COC1=CC(=O)N(C(=O)/C=C/[C@H](C)NC(=O)C(C)(C)NC(=O)[C@H](CC(C)C)NC(=O)[C@H](C(C)C)N(C)C)[C@H]1Cc1c[nH]c2ccccc12
IC50 (Plasmodium falciparum [1]): > 10000 nM | IC50 (Plasmodium falciparum [2]): 3730 nM | IC50 (Falcipain 2): > 50000 nM | IC50 [3]: > 50000 nM

COC1=CC(=O)N(C(=O)/C=C/[C@H](C)NC(=O)[C@H](CC(C)C)NC(=O)[C@H](Cc2ccccc2)NC(=O)[C@H](C(C)C)N(C)C)[C@H]1Cc1c[nH]c2ccccc12
IC50 (Plasmodium falciparum [1]): 24 nM | IC50 (Plasmodium falciparum [2]): 10 nM | IC50 (Falcipain 2): 60 nM | IC50 [3]: 851 nM

CCN(CC)CCCC(C)Nc1ccnc2cc(Cl)ccc12 (centres undefined)
Activity (Plasmodium berghei [8]): Active | Activity (Plasmodium berghei [9]): Active | Activity (Plasmodium berghei [10]): Active
